Laboratory results published in ChEMBL document CHEMBL1649552 (2009).
Converted amounts (≈) assume the structure as drawn.

Assays:
Format in all cases: functional
Enterobacter cloacae = assay: Antibacterial activity against Enterobacter cloacae by CLSI M100-S17 method
Proteus mirabilis = assay: Antibacterial activity against Proteus mirabilis by CLSI M100-S17 method
[1] = system: Staphylococcus epidermidis; assay: Antibacterial activity against methicillin-resistant Staphylococcus epidermidis by CLSI M100-S17 method
Escherichia coli [2] = assay: Antibacterial activity against acrAB-deficient Escherichia coli AG100a
Enterococcus faecium = assay: Antibacterial activity against Enterococcus faecium by CLSI M100-S17 method
Moraxella catarrhalis = assay: Antibacterial activity against Moraxella catarrhalis by CLSI M100-S17 method
Escherichia coli [3] = assay: Antibacterial activity against Escherichia coli AG100
Staphylococcus aureus [4] = assay: Antibacterial activity against methicillin-susceptible Staphylococcus aureus by CLSI M100-S17 method
Klebsiella pneumoniae = assay: Antibacterial activity against Klebsiella pneumoniae by CLSI M100-S17 method
Klebsiella oxytoca = assay: Antibacterial activity against Klebsiella oxytoca by CLSI M100-S17 method
[5] = system: Staphylococcus epidermidis; assay: Antibacterial activity against methicillin-susceptible Staphylococcus epidermidis by CLSI M100-S17 method
Serratia marcescens = assay: Antibacterial activity against Serratia marcescens by CLSI M100-S17 method
Streptococcus pneumoniae = assay: Antibacterial activity against Streptococcus pneumoniae by CLSI M100-S17 method
Escherichia coli [6] = assay: Antibacterial activity against Escherichia coli by CLSI M100-S17 method
Staphylococcus aureus [7] = assay: Antibacterial activity against methicillin-resistant Staphylococcus aureus by CLSI M100-S17 method
Staphylococcus aureus [8] = assay: Antibacterial activity against Staphylococcus aureus ATCC 29213 by CLSI M100-S17 method; details: ATCC29213
Procedure, shortened: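 Reference strain S. aureus ATCC 29213 was tested by CLSI broth microdilution in frozen in-house panels. Compound was dissolved and diluted in DMSO over doubling dilutions of 0.008 to 4 μg/ml.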

Streptococcus agalactiae = assay: Antibacterial activity against Streptococcus agalactiae by CLSI M100-S17 method
Pseudomonas aeruginosa = assay: Antibacterial activity against Pseudomonas aeruginosa by CLSI M100-S17 method
[9] = system: Stenotrophomonas maltophilia; assay: Antibacterial activity against Stenotrophomonas maltophilia by CLSI M100-S17 method
Enterococcus faecalis = assay: Antibacterial activity against Enterococcus faecalis by CLSI M100-S17 method
Acinetobacter baumannii = assay: Antibacterial activity against Acinetobacter baumannii by CLSI M100-S17 method
Streptococcus pyogenes = assay: Antibacterial activity against Streptococcus pyogenes by CLSI M100-S17 method

For `Cc1c(CN(C)C(=O)/C=C/c2cnc3c(c2)CCC(=O)N3)oc2ccccc12` [AFN-1252], the MIC50 (Enterobacter cloacae) was greater than 4 µg/mL, the MIC90 (Enterobacter cloacae) was greater than 4 µg/mL and the MIC50 (Proteus mirabilis) was 4 µg/mL (≈ 10.7 µM). It also gave an MIC90 (Proteus mirabilis) greater than 4 µg/mL, an MIC [1] of 0.008 µg/mL (≈ 0.0213 µM) and an MIC90 [1] of no more than 0.008 µg/mL. For the same compound, the MIC (Escherichia coli [2]) was 0.016 µg/mL (≈ 0.0426 µM), the MIC50 (Enterococcus faecium) was greater than 4 µg/mL and the MIC90 (Enterococcus faecium) was greater than 4 µg/mL. For the same compound, the MIC50 (Moraxella catarrhalis) was greater than 4 µg/mL, the MIC90 (Moraxella catarrhalis) was greater than 4 µg/mL and the MIC (Escherichia coli [3]) was greater than 32 µg/mL. The MIC50 (Staphylococcus aureus [4]) was no more than 0.008 µg/mL, the MIC90 (Staphylococcus aureus [4]) was no more than 0.008 µg/mL and the MIC50 (Klebsiella pneumoniae) was greater than 4 µg/mL. The MIC90 (Klebsiella pneumoniae) was greater than 4 µg/mL, the MIC50 (Klebsiella oxytoca) was greater than 4 µg/mL and the MIC90 (Klebsiella oxytoca) was greater than 4 µg/mL. The MIC50 [5] was no more than 0.008 µg/mL, the MIC90 [5] was 0.03 µg/mL (≈ 0.0799 µM) and the MIC50 (Serratia marcescens) was 4 µg/mL (≈ 10.7 µM). For the same compound, the MIC90 (Serratia marcescens) was greater than 4 µg/mL, the MIC50 (Streptococcus pneumoniae) was greater than 4 µg/mL and the MIC90 (Streptococcus pneumoniae) was greater than 4 µg/mL. The MIC50 (Escherichia coli [6]) was 4 µg/mL (≈ 10.7 µM), the MIC90 (Escherichia coli [6]) was greater than 4 µg/mL and the MIC (Staphylococcus aureus [7]) was 0.008 µg/mL (≈ 0.0213 µM). The MIC (Staphylococcus aureus [8]) was 0.015 µg/mL (≈ 0.04 µM), the MIC (Streptococcus agalactiae) was greater than 4 µg/mL and the MIC50 (Streptococcus agalactiae) was greater than 4 µg/mL. It also gave an MIC90 (Streptococcus agalactiae) greater than 4 µg/mL, an MIC (Pseudomonas aeruginosa) greater than 4 µg/mL and an MIC50 (Pseudomonas aeruginosa) greater than 4 µg/mL. The MIC90 (Pseudomonas aeruginosa) was greater than 4 µg/mL, the MIC [9] was greater than 4 µg/mL and the MIC50 [9] was greater than 4 µg/mL. For the same compound, the MIC90 [9] was greater than 4 µg/mL, the MIC (Enterococcus faecalis) was greater than 4 µg/mL and the MIC50 (Enterococcus faecalis) was greater than 4 µg/mL. It also gave an MIC90 (Enterococcus faecalis) greater than 4 µg/mL, an MIC (Acinetobacter baumannii) greater than 4 µg/mL and an MIC50 (Acinetobacter baumannii) greater than 4 µg/mL. It also gave an MIC90 (Acinetobacter baumannii) greater than 4 µg/mL, an MIC50 (Streptococcus pyogenes) greater than 4 µg/mL and an MIC90 (Streptococcus pyogenes) greater than 4 µg/mL. It also gave an MIC (Streptococcus pyogenes; read-out: MIC) greater than 4 µg/mL.
